Experimental data taken from ChEMBL document CHEMBL3400013, “Synthesis and biological activity evaluation of hydrazone derivatives based on a Tröger's base skeleton” (Bioorg Med Chem, 2015).
Calls of active or inactive are those of the source. No cut-off for these calls is given here.

Experiments:
Nucleic Acid [1] = assay: Binding affinity to DNA (unknown origin) assessed as DNA intercalation by UV-visible spectrophotometry in presence of Fe3+; type: nucleic-acid assay
Nucleic Acid [2] = assay: Binding affinity to DNA (unknown origin) assessed as DNA intercalation by UV-visible spectrophotometry in presence of Ni2+; type: nucleic-acid assay
Nucleic Acid [3] = assay: Binding affinity to DNA (unknown origin) assessed as DNA intercalation by UV-visible spectrophotometry in presence of Zn2+; type: nucleic-acid assay
BJ [4] = assay: Selectivity index, ratio of IC50 for human BJ cells to IC50 for human CCRF-CEM cells; type: functional; settings: pooled result: one value given for 2 cell lines, strains, targets or settings
BJ [5] = assay: Selectivity index, ratio of IC50 for human BJ cells to IC50 for human CEM-DNR cells; type: functional
CEM-DNR = assay: Selectivity index, ratio of IC50 for human MRC5 cells to IC50 for human CEM-DNR cells; type: functional
BJ [6] = assay: Selectivity index, ratio of IC50 for human BJ cells to IC50 for human K562 cells; type: functional
K562 [7] = assay: Selectivity index, ratio of IC50 for human MRC5 cells to IC50 for human K562 cells; type: functional
BJ [8] = assay: Selectivity index, ratio of IC50 for human BJ cells to IC50 for human K562-TAX cells; type: functional
MRC5 [9] = assay: Selectivity index, ratio of IC50 for human MRC5 cells to IC50 for human K562-TAX cells; type: functional
A549 [10] = assay: Selectivity index, ratio of IC50 for human BJ cells to IC50 for human A549 cells; type: functional
A549 [11] = assay: Selectivity index, ratio of IC50 for human MRC5 cells to IC50 for human A549 cells; type: functional
BJ [12] = assay: Selectivity index, ratio of IC50 for human BJ cells to IC50 for human HCT116 cells; type: functional
HCT-116 [13] = assay: Selectivity index, ratio of IC50 for human MRC5 cells to IC50 for human HCT116 cells; type: functional
BJ [14] = assay: Selectivity index, ratio of IC50 for human BJ cells to IC50 for human p53-/- HCT116 cells; type: functional
HCT-116 [15] = assay: Selectivity index, ratio of IC50 for human MRC5 cells to IC50 for human p53-/- HCT116 cells; type: functional
CCRF-CEM = assay: Cytostatic activity against human CCRF-CEM cells after 72 hrs by MTT assay; type: functional, cell-based
How it was run: (§1)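 Cells were seeded at 25,000–30,000 per well and pre-incubated for 24 h at 37°C in 5% CO2. Four-fold compound dilutions were added in duplicate and incubated for 72 h. MTT was added for 1–4 h, and formazan was dissolved in 10% aq SDS (pH 5.5) overnight at 37°C. OD was read at 540 nm. IC50 came from dose-response curves, mean ± SD of eight independent experiments.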

[16] = Cytostatic activity against human CEM-DNR cells after 72 hrs by MTT assay; type: functional, cell-based; how it was run: as §1
K562 [17] = assay: Cytostatic activity against human K562 cells after 72 hrs by MTT assay; type: functional, cell-based; settings: K562, 72 h; how it was run: as §1
[18] = Cytostatic activity against human K562-TAX cells after 72 hrs by MTT assay; type: functional, cell-based; how it was run: as §1
A549 [19] = assay: Cytostatic activity against human A549 cells after 72 hrs by MTT assay; type: functional, cell-based; settings: A549, 72 h; how it was run: as §1
[20] = Cytostatic activity against human HCT116 cells after 72 hrs by MTT assay; type: functional, cell-based; settings: HCT-116, 72 h; how it was run: as §1
[21] = Cytostatic activity against human p53-/- HCT116 cells after 72 hrs by MTT assay; type: functional, cell-based; settings: HCT-116, 72 h; how it was run: as §1
BJ [22] = assay: Cytostatic activity against human BJ cells after 72 hrs by MTT assay; type: ADME, cell-based; how it was run: as §1
MRC5 [23] = assay: Cytostatic activity against human MRC5 cells after 72 hrs by MTT assay; type: ADME, cell-based; settings: MRC5, 72 h; how it was run: as §1
Enterococcus faecalis = assay: Antimicrobial activity against Enterococcus faecalis CCM 4224 up to 200 uM after 24 to 48 hrs by broth microdilution method; type: functional, organism-based
Staphylococcus aureus [24] = assay: Antimicrobial activity against Staphylococcus aureus CCM 3953 up to 200 uM after 24 to 48 hrs by broth microdilution method; type: functional, organism-based
Escherichia coli [25] = assay: Antimicrobial activity against Escherichia coli CCM 3954 up to 200 uM after 24 to 48 hrs by broth microdilution method; type: functional, organism-based
Pseudomonas aeruginosa [26] = assay: Antimicrobial activity against Pseudomonas aeruginosa CCM 395 up to 200 uM after 24 to 48 hrs by broth microdilution method; type: functional, organism-based
Staphylococcus aureus [27] = assay: Antimicrobial activity against methicillin-resistant Staphylococcus aureus MRSA 4591 up to 200 uM after 24 to 48 hrs by broth microdilution method; type: functional, organism-based
[28] = system: Staphylococcus haemolyticus; assay: Antimicrobial activity against methicillin-resistant Staphylococcus haemolyticus A1/16568 up to 200 uM after 24 to 48 hrs by broth microdilution method; type: functional, organism-based
Escherichia coli [29] = assay: Antimicrobial activity against multidrug-resistant Escherichia coli C/16702 up to 200 uM after 24 to 48 hrs by broth microdilution method; type: functional, organism-based
Pseudomonas aeruginosa [30] = assay: Antimicrobial activity against multidrug-resistant Pseudomonas aeruginosa A/16575 up to 200 uM after 24 to 48 hrs by broth microdilution method; type: functional, organism-based
Candida albicans = assay: Antifungal activity against Candida albicans up to 200 uM after 24 to 48 hrs by broth microdilution method; type: functional, organism-based
Pichia kudriavzevii = assay: Antifungal activity against Candida crusei up to 200 uM after 24 to 48 hrs by broth microdilution method; type: functional, organism-based
Candida tropicalis = assay: Antifungal activity against Candida tropicalis up to 200 uM after 24 to 48 hrs by broth microdilution method; type: functional, organism-based
Candida parapsilosis = assay: Antifungal activity against Candida parapsilosis up to 200 uM after 24 to 48 hrs by broth microdilution method; type: functional, organism-based
[31] = Metal chelating activity of the compound assessed as formation of Co2+ complex by UV-vis spectrometry; type: physicochemical
[32] = Metal chelating activity of the compound assessed as formation of Cu2+ complex by UV-vis spectrometry; type: physicochemical
[33] = Metal chelating activity of the compound assessed as formation of Fe3+ complex by UV-vis spectrometry; type: physicochemical
[34] = Metal chelating activity of the compound assessed as formation of Ni2+ complex by UV-vis spectrometry; type: physicochemical
[35] = Metal chelating activity of the compound assessed as formation of Zn2+ complex by UV-vis spectrometry; type: physicochemical
[36] = Metal chelating activity of the compound assessed as formation of Ca2+ complex by UV-vis spectrometry; type: physicochemical
[37] = Metal chelating activity of the compound assessed as formation of Mg2+ complex by UV-vis spectrometry; type: physicochemical
[38] = Metal chelating activity of the compound assessed as formation of Fe2+ complex by UV-vis spectrometry; type: physicochemical
[39] = Metal chelating activity of the compound assessed as formation of Mn2+ complex by UV-vis spectrometry; type: physicochemical
[40] = Metal chelating activity of the compound assessed as formation of Cr3+ complex by UV-vis spectrometry; type: physicochemical
Nucleic Acid [41] = assay: Binding affinity to DNA (unknown origin) assessed as DNA intercalation by UV-visible spectrophotometry; type: nucleic-acid assay
Nucleic Acid [42] = assay: Binding affinity to DNA (unknown origin) assessed as DNA intercalation by UV-visible spectrophotometry in presence of Co2+; type: nucleic-acid assay
Nucleic Acid [43] = assay: Binding affinity to DNA (unknown origin) assessed as DNA intercalation by UV-visible spectrophotometry in presence of Cu2+; type: nucleic-acid assay

COc1cccnc1/C=N/NC(=O)c1ccc2c3c(ccc2c1)N1Cc2c(ccc4cc(C(=O)N/N=C/c5ncccc5OC)ccc24)N(C3)C1
Activity (Nucleic Acid [1]): Active | Activity (Nucleic Acid [2]): Active | Activity (Nucleic Acid [3]): Active | Ratio IC50 (BJ [4]): 2.7 | Ratio IC50 (BJ [5]): 14.9 | Ratio IC50 (CEM-DNR): 14.9 | Ratio IC50 (BJ [6]): 1.8 | Ratio IC50 (K562 [7]): 1.8 | Ratio IC50 (BJ [8]): 34.1 | Ratio IC50 (MRC5 [9]): 34.1 | Ratio IC50 (A549 [10]): 1 | Ratio IC50 (A549 [11]): 1 | Ratio IC50 (BJ [12]): 1.2 | Ratio IC50 (HCT-116 [13]): 1.2 | Ratio IC50 (BJ [14]): 1 | Ratio IC50 (HCT-116 [15]): 1 | IC50 (CCRF-CEM): 36.6 µM | IC50 [16]: 6.71 µM | IC50 (K562 [17]): 55.6 µM | IC50 [18]: 2.93 µM | IC50 (A549 [19]): > 100 µM | IC50 [20]: 85.7 µM | IC50 [21]: > 100 µM | IC50 (BJ [22]): > 100 µM | IC50 (MRC5 [23]): > 100 µM | Activity (Enterococcus faecalis): inactive | Activity (Staphylococcus aureus [24]): inactive | Activity (Escherichia coli [25]): inactive | Activity (Pseudomonas aeruginosa [26]): inactive | Activity (Staphylococcus aureus [27]): inactive | Activity [28]: inactive | Activity (Escherichia coli [29]): inactive | Activity (Pseudomonas aeruginosa [30]): inactive | Activity (Candida albicans): inactive | Activity (Pichia kudriavzevii): inactive | Activity (Candida tropicalis): inactive | Activity (Candida parapsilosis): inactive | Activity [31]: Active | Activity [32]: Active | Activity [33]: Active | Activity [34]: Active | Activity [35]: Active | Activity [36]: Not Active | Activity [37]: Not Active | Activity [38]: Not Active | Activity [39]: Not Active | Activity [40]: Not Active | Activity (Nucleic Acid [41]): inactive | Activity (Nucleic Acid [42]): Active | Activity (Nucleic Acid [43]): Active
